System: MS2 coat protein
Assay: apparent Kd, MS2 coat protein; higher = weaker binding; RNA-MaP array; FMN 200 µM where present
Outline: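 Designs on Illumina sequencing-chip clusters, transcribed by stalled E. coli RNA polymerase, were exposed to SNAP-549-labelled MS2 coat protein in doubling steps from 0.7 or 1.5 nM up to 3 µM, without and then with constant ligand. The buffer held 100 mM Tris-HCl pH 7.5, 80 mM KCl, 4 mM MgCl2, BSA, DTT, yeast tRNA and Tween-20. Apparent Kd values are medians of filtered per-cluster binding-curve fits to green signal normalised to red-channel RNA signal and control-cluster median Fmax.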

[1] = designed as: OFF switch for flavin mononucleotide, no ligand
[2] = ligand present: flavin mononucleotide, designed as: OFF switch for flavin mononucleotide
[3] = designed as: ON switch for flavin mononucleotide, no ligand
[4] = ligand present: flavin mononucleotide, designed as: ON switch for flavin mononucleotide

Sequence: ACAACCAGAGGAUAUGCGCAUAGAUCAGACUUUGUUUCUGAACAUGAGGAUCACCCAUGUAGAAGGCUGUAACA
- apparent Kd [1]: 0.0349 µM
- apparent Kd [2]: 0.0339 µM

Sequence: CGCUGUCACGCAGGAUAUGCAUUGGAUUACAAUGCAGAAGGGCGAUCACAUGAGGAUCACCCAUGUGUAGACAGUGAAGAAGAG
- apparent Kd [3]: 0.728 µM
- apparent Kd [4]: 0.0471 µM

Sequence: GUAGCUAUUAUUAUACAUGAGGAUCACCCAUGUUACAUGUGUAAGGAUAUUGAUGUUUUUAUUAUCAAGAAGGUACUAUGCUAC
- apparent Kd [3]: 0.0123 µM
- apparent Kd [4]: 0.00875 µM

Sequence: AAUAAUGUGAAGGAUAUCACUAGCGAUAGCUAGUGAGAAGGUCACACAUGAGGAUCACCCAUGUGUUCCAAUAA
- apparent Kd [1]: 0.0432 µM
- apparent Kd [2]: 0.172 µM

Sequence: GGGCUGGUAACAGGAUAUCGUGCCUGGCCGGAUUACAUGAGGAUCACCCAUGUCGUUGGAACCAACGAGAAGGGUUGCCUCCCG
- apparent Kd [3]: 0.199 µM
- apparent Kd [4]: 0.0287 µM

Sequence: AUCAUUCGUGUAGGAUAUGCGUGACGAAGUCAUGCAGAAGGACAUGAGGAUCACCCAUGUCUUUCUCGAGCUGUAGCUCGAGGA
- apparent Kd [1]: 0.0239 µM
- apparent Kd [2]: 0.156 µM

Sequence: CAGUCUACAGGAUAUACAUGAGGAUCACCCAUGUGUAUCAACCUUCUGUAAUCCACAUGUAGAAGGGUAGACUG
- apparent Kd [1]: 0.0148 µM
- apparent Kd [2]: 0.0135 µM

Sequence: AAGCCCUGAGGAUAUCCCAACUCGCACAUGAGGAUCACCCAUGUCCUCCUCUGGGCUUCGGGAGAAGGCAGGUCUC
- apparent Kd [1]: 0.0431 µM
- apparent Kd [2]: 0.114 µM

Sequence: UGGUACAUGGGAGGAUAUCAUGUUCUUACAUGAGGAUCACCCAUGUCGAUGGAGACAUCGGAGAUUGAGAAGGCCCAUGUACCU
- apparent Kd [3]: 1.07 µM
- apparent Kd [4]: 0.0542 µM

Sequence: GGAGCACAUAUUAACAUGAGGAUCACCCAUGUCAAAAGACAUGAGGAUAUGGAUCCGAAAAGGAUCCAGAAGGCAUGGUGCUCC
- apparent Kd [3]: 0.268 µM
- apparent Kd [4]: 0.0143 µM

Sequence: GUUAAGGUAGGAUAUACGAUAAUAUAGGGUAGAGAUAUAACACAUGAGGAUCACCCAUGUAGAAGGACCAAUUG
- apparent Kd [1]: 0.0253 µM
- apparent Kd [2]: 0.0752 µM

Sequence: GUGUACAGAGGAUAUACAAGAGGAGUUACGAAAGUAACUUCACAUGAGGAUCACCCAUGUAGAAGGCUGUACAC
- apparent Kd [1]: 0.0246 µM
- apparent Kd [2]: 0.0395 µM

Sequence: UAAGUCGGAGAUAAUAAUGAUUACAUGAGGAUCACCCAUGUAUAGGAUAUCGUCAGGAAUACUGACGAGAAGGAUACAACCGAC
- apparent Kd [1]: 0.018 µM
- apparent Kd [2]: 0.0258 µM

Sequence: UUGGACGUCGUAGGAUAUGUAGGAUAUUCCUACAUGAGGAUCACCCAUGUUGACAUGGAAGAAGGACAGAAGGAGGAUGUCCAU
- apparent Kd [3]: 0.303 µM
- apparent Kd [4]: 0.00718 µM

Sequence: GCAGGAUAAGUGAGGAUAUACCUCUGGAUACAGAGGUAGAAGGUACAUGAGGAUCACCCAUGUCUAUAACCUGC
- apparent Kd [1]: 0.0146 µM
- apparent Kd [2]: 0.0161 µM

Sequence: CCCUCGGCGUGUAGAUACAUACAUGAGGAUCACCCAUGUGAGAAGGAUAUGCACGCGUGCUGCCGGCAGAAGGUCUAGAUGGUG
- apparent Kd [1]: 0.0254 µM
- apparent Kd [2]: 0.0298 µM

Sequence: AUAUGAUAGAUAGGAUAUACAUUGGAUUUAAAAGUAGAAGGAUCAAGUGGGAAAUGAACAUGAGGAUCACCCAUGUAAUAGGAU
- apparent Kd [3]: 0.107 µM
- apparent Kd [4]: 0.0782 µM

Sequence: AGUAGAUCAGGAUAUACGUGAAAGGUCAAAGUGUCACUACUACAUGAGGAUCACCCAUGUAGAAGGGAUCUACA
- apparent Kd [1]: 0.0164 µM
- apparent Kd [2]: 0.0293 µM

Sequence: CCCAGUUAGGAAGGAUAUUGUACAUGAGGAUCACCCAUGUAAUAAAUGAGGAUCUCGGAUGUAUACAAGAAGGUCCGGAUAGGC
- apparent Kd [1]: 0.0716 µM
- apparent Kd [2]: 0.136 µM

Sequence: CAACUGUGAGGAUAUGGUGAGUAGUGCCUGAGCGCUGCUCACCAGAAGGCACAUGAGGAUCACCCAUGUAUGAC
- apparent Kd [1]: 0.046 µM
- apparent Kd [2]: 0.164 µM

Sequence: CCUGAGUCAGGAUAUUGUACCGGCCUGAAGCCAGGCCGGCCCAAGAAGGGACAUGAGGAUCACCCAUGUGAAAA
- apparent Kd [1]: 0.0359 µM
- apparent Kd [2]: 0.0739 µM

Sequence: AUAAUGAGAGGAUAUACAUGAGGAUCACCCAUGUUAUUAUCACGGCGAGCUCCAUUACGUAGAAGGCUCAUUUA
- apparent Kd [1]: 0.0165 µM
- apparent Kd [2]: 0.0447 µM

Sequence: GACGGUGAUGUAGGAUAUACGCUGGAUAACAGCGUAGAAGGACAUGAGGAUCACCCAUGUAAAGUGUCUCUAAAUAACACCGUC
- apparent Kd [1]: 0.0207 µM
- apparent Kd [2]: 0.0475 µM

From the EternaBench riboswitch data
